These results are taken from ChEMBL document CHEMBL4265950, “Discovery of furyl/thienyl β-carboline derivatives as potent and selective PDE5 inhibitors with excellent vasorelaxant effect” (Eur J Med Chem, 2018).

Structures are written as SMILES. Bounds are passed on as bounds.

Usually inhibition stands for how much of the control response was suppressed. One may read the IC50 as the point on the concentration scale where inhibition reaches its midpoint. What is called EC50 is the concentration at which the effect is half-maximal. In general, Ki refers to a dissociation constant, usually derived from enzyme kinetics or from competition with a known ligand. A low value points to higher affinity.

Data set [1] deals with T1, cGMP-specific 3',5'-cyclic phosphodiesterase (Homo sapiens, UniProt O76074). Description: Inhibition of full length recombinant human N-terminal GST-tagged PDE5A1 expressed in baculovirus infected sf9 cells at 100 nM using FAM-cyclic-3',5-GMP as substrate after 1 hr by fluorescence polarization assay relative to control. The essentials:
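Single-point test at 100 nM, reported as percent inhibition. Human PDE5 at 15 ng/mL with 100 nM FAM-cGMP in MOPS pH 7.5 buffer (MgCl2, EDTA, BSA, DTT), 1% DMSO final, 60 min at 25 °C. Binding agent added for 1 h, then fluorescence polarization read at […] nm.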
Background: In fluorescence polarisation assays a small probe gives low polarisation when free and higher when bound to something large.

Data set [2] is described as follows: Stability of the compound in PDE5 enzyme assay condition at 100 uM by HPLC analysis. It counts as ADME.
Data set [3] has as its target T1, cGMP-specific 3',5'-cyclic phosphodiesterase. The data set is described as follows: Inhibition of full length recombinant human N-terminal GST-tagged PDE5A1 expressed in baculovirus infected sf9 cells using FAM-cyclic-3',5-GMP as substrate after 1 hr by fluorescence polarization assay.
Data set [4] addresses Dual specificity calcium/calmodulin-dependent 3',5'-cyclic nucleotide phosphodiesterase 1A (Homo sapiens, UniProt P54750). Description: Inhibition of full length recombinant human N-terminal GST-tagged PDE1A expressed in baculovirus infected sf9 cells using FAM-cyclic-3',5-AMP as substrate after 1 hr by fluorescence polarization assay. The method, boiled down:
(§1)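 Fluorescence polarization assay run at 25 °C for 60 min in 40 mM MOPS pH 7.5, 0.5 mM EDTA, 15 mM MgCl2, 0.15 mg/mL BSA, 1 mM DTT, 0.05% ProClin 200. Contained 15 ng/mL PDE isoform and 100 nM FAM-cGMP or FAM-cAMP according to isoform, with 1% DMSO final. Binding agent added for 1 h at 25 °C; read at […] nm. IC50 from normalized nonlinear dose-response fit.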

Data set [5] deals with cGMP-dependent 3',5'-cyclic phosphodiesterase (Homo sapiens, UniProt O00408). The data set is described as follows: Inhibition of recombinant human N-terminal FLAG-tagged PDE2A (2 to 941 residues) expressed in baculovirus infected sf9 cells using FAM-cyclic-3',5-AMP as substrate after 1 hr by fluorescence polarization assay. The method, boiled down: as §1
The target in data set [6] is cGMP-inhibited 3',5'-cyclic phosphodiesterase 3B (Homo sapiens, UniProt Q13370). Description: Inhibition of recombinant human N-terminal GST-tagged PDE3B (592 to end residues) expressed in baculovirus infected sf9 cells using FAM-cyclic-3',5-AMP as substrate after 1 hr by fluorescence polarization assay. The method, boiled down: as §1
The target in data set [7] is 3',5'-cyclic-AMP phosphodiesterase 4A (Homo sapiens, UniProt P27815). The data set is described as follows: Inhibition of full length recombinant human N-terminal GST-tagged PDE4A1A expressed in baculovirus infected sf9 cells using FAM-cyclic-3',5-AMP as substrate after 1 hr by fluorescence polarization assay.
Data set [8] deals with Cone cGMP-specific 3',5'-cyclic phosphodiesterase subunit alpha' (Homo sapiens, UniProt P51160). The data set is described as follows: Inhibition of full length recombinant human N-terminal GST-tagged PDE6C expressed in baculovirus infected sf9 cells using […] as substrate after 1 hr by fluorescence polarization assay.
The species named for data set [9] is Homo sapiens. The data set is described as follows: Selectivity index, ratio of IC50 for inhibition of full length recombinant human N-terminal GST-tagged PDE6C expressed in baculovirus infected sf9 cells to IC50 for inhibition of full length recombinant human N-terminal GST-tagged PDE5A1 expressed in baculovirus infected sf9 cells.
For data set [10], the target named is Dual 3',5'-cyclic-AMP and -GMP phosphodiesterase 11A (Homo sapiens, UniProt Q9HCR9). The data set is described as follows: Inhibition of full length recombinant human N-terminal GST-tagged PDE11A4 expressed in baculovirus infected sf9 cells using FAM-cyclic-3',5-AMP as substrate after 1 hr by fluorescence polarization assay.
Data set [11] is filed under the species Homo sapiens. The data set is described as follows: Selectivity index, ratio of IC50 for inhibition of full length recombinant human N-terminal GST-tagged PDE11A4 expressed in baculovirus infected sf9 cells to IC50 for inhibition of full length recombinant human N-terminal GST-tagged PDE5A1 expressed in baculovirus infected sf9 cells.
In data set [12] the target is cGMP-specific 3',5'-cyclic phosphodiesterase (Rattus norvegicus) (UniProt O54735). Description: (§2) Inhibition of PDE5 in Wistar rat mesentric arteries assessed as inhibition of phenylephrine-induced contraction by measuring increase in acetylcholine-induced vasorelaxation by pressure myographic method. The essentials: (§3)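 Third-order rat mesenteric arteries (110–150 µm), 3–4 mm unbranched segments, cannulated in PSS (pH 7.4, 95% O2/5% CO2). Equilibrated 35 min while pressure was stepped 10→60 mmHg. Checked with 120 mM KCl and acetylcholine, then constricted with 20 µM phenylephrine (norepinephrine in text) and given compounds cumulatively. Ca²⁺-free PSS set maximal dilation. Outer diameter recorded as % relaxation; EC50 from normalized nonlinear fit.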

Data set [13] has as its target cGMP-specific 3',5'-cyclic phosphodiesterase (Rattus norvegicus, UniProt O54735). The description is as §2. The essentials:
as §3

In data set [14] the target is T1, cGMP-specific 3',5'-cyclic phosphodiesterase. Description: Inhibition of PDE5 (unknown origin).

Chain of Cone cGMP-specific 3',5'-cyclic phosphodiesterase subunit alpha' (P51160 whole entry): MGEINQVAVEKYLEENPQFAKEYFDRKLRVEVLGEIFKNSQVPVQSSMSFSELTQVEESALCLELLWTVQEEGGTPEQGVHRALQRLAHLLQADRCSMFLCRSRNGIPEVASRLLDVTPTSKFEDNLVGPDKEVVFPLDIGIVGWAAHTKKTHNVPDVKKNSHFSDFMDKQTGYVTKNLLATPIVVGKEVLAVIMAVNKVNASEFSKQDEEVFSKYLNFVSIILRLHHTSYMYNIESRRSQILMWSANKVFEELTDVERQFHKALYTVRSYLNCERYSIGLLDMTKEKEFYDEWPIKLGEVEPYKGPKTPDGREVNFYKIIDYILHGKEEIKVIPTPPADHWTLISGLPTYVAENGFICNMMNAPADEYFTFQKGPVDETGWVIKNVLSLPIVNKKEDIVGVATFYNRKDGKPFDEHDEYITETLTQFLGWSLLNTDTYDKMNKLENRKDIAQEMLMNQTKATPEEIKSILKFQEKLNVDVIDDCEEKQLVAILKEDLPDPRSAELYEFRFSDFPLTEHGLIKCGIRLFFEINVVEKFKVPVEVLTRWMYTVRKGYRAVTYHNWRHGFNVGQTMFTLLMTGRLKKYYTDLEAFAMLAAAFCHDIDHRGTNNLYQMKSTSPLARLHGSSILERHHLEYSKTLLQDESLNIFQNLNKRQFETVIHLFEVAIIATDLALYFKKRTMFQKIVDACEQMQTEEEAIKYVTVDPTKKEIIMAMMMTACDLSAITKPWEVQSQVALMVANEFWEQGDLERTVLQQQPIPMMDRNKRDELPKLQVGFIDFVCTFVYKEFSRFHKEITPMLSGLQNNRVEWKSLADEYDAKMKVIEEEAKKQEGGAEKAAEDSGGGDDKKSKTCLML
Chain of cGMP-dependent 3',5'-cyclic phosphodiesterase (O00408 whole entry, the tested form may be a part): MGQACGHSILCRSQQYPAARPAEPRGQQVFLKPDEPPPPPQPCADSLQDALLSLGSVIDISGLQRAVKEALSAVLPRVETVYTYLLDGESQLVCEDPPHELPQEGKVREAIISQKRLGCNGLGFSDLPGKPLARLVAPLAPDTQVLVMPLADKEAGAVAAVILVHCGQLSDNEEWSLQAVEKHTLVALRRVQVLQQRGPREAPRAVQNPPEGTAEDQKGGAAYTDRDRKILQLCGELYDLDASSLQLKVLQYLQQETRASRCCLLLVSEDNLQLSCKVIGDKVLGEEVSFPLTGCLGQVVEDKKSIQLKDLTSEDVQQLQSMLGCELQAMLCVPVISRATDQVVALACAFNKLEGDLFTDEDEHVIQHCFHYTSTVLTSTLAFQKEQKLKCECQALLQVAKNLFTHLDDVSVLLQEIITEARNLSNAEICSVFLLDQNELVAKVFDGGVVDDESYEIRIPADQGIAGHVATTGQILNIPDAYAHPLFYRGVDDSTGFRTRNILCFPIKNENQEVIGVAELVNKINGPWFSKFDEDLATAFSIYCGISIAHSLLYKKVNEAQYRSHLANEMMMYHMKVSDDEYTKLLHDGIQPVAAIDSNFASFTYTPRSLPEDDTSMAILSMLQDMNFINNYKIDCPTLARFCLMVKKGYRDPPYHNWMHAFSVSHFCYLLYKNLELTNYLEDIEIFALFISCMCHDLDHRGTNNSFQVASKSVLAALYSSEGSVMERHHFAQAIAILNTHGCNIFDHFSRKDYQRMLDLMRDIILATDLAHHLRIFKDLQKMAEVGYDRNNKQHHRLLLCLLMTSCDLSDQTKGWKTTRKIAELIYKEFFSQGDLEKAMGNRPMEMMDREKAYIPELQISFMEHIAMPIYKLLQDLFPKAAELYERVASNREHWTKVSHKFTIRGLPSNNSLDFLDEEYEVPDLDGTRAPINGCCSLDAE
Chain of 3',5'-cyclic-AMP phosphodiesterase 4A (P27815 whole entry): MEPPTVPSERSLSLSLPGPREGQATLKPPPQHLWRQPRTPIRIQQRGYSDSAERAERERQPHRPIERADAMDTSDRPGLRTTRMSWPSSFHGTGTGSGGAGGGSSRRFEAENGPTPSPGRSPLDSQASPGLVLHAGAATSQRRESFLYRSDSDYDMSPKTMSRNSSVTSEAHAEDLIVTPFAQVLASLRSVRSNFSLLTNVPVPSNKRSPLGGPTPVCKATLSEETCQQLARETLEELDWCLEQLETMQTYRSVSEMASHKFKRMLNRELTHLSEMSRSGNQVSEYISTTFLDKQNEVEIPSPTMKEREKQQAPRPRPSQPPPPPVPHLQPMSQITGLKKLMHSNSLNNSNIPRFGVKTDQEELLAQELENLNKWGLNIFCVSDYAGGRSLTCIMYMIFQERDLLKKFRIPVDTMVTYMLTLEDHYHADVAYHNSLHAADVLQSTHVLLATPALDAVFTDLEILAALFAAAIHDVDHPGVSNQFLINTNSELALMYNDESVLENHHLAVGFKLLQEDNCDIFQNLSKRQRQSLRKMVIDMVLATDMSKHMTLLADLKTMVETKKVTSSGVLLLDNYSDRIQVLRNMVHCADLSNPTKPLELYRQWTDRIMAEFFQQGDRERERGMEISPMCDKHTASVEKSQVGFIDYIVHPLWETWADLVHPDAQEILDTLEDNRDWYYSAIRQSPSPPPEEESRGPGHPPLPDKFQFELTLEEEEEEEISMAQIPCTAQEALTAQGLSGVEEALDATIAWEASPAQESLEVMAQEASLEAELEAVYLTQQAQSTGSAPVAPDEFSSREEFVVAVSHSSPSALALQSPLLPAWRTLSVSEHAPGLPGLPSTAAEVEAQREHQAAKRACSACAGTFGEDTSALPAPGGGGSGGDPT
Chain of cGMP-inhibited 3',5'-cyclic phosphodiesterase 3B (Q13370 whole entry): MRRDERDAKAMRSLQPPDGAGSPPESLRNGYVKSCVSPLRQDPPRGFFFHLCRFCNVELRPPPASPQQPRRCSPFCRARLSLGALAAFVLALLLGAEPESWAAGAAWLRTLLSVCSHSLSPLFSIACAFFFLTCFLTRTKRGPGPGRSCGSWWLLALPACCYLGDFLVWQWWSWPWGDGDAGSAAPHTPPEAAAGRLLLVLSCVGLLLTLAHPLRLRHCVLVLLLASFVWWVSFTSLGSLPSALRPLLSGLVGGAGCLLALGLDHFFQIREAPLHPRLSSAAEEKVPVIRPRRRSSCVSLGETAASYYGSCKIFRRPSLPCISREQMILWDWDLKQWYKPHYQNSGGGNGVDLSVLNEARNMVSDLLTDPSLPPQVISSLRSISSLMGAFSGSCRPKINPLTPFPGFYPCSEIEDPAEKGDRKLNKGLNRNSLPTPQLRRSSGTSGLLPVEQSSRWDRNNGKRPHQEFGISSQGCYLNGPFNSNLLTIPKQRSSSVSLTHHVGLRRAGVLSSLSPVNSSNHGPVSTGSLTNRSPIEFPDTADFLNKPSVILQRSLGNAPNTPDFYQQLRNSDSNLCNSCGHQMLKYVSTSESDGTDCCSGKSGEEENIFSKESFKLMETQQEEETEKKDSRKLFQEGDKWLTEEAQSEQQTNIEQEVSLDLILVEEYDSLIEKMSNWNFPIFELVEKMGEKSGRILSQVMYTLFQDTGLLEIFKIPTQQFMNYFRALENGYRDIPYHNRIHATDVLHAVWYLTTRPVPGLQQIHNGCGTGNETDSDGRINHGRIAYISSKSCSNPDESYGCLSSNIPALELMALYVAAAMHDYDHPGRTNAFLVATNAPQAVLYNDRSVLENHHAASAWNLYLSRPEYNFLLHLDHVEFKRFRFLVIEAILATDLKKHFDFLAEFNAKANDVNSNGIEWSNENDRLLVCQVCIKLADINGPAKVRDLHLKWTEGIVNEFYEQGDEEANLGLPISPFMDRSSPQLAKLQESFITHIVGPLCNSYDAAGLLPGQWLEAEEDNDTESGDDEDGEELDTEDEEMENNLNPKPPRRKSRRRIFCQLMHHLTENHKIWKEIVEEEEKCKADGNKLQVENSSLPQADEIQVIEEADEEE
Chain of Dual 3',5'-cyclic-AMP and -GMP phosphodiesterase 11A (Q9HCR9 whole entry): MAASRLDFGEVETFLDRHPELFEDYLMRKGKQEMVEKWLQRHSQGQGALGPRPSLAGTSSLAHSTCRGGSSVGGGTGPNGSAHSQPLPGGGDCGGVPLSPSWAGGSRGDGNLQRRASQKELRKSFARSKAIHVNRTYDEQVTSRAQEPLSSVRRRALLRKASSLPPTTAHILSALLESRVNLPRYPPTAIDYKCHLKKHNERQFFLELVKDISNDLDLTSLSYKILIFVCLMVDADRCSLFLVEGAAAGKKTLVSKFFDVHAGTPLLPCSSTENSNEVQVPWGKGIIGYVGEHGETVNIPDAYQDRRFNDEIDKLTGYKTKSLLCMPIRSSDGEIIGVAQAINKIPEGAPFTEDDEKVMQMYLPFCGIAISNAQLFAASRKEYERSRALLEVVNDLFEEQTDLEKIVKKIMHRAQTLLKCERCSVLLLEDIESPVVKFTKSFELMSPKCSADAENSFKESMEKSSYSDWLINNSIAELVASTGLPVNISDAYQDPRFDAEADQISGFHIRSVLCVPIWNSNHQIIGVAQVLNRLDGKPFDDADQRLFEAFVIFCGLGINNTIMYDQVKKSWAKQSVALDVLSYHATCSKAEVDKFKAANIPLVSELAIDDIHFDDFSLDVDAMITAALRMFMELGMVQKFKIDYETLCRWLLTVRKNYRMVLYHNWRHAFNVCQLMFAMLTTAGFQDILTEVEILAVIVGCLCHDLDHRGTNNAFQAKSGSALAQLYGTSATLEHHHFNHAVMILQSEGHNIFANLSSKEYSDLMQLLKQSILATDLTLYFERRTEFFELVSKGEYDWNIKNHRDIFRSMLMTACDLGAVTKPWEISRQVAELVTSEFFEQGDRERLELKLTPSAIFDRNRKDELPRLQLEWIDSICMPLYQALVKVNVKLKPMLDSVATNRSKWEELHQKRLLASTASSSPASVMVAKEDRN

In the case of `CCc1ccc(C(=O)c2[nH]c3ccccc3c2CCNc2ccc(-c3ccccn3)cn2)s1`, the inhibition in [1] was found to be 25.2%. In [2], the Stability entry is listed as “Stable”.
In the case of `CN1CC(=O)N2[C@H](c3ccc(Br)s3)c3[nH]c4ccccc4c3C[C@@H]2C1=O`, the IC50 was 7.2 nM in data set [3]; over 20000 nM in [4]; over 20000 nM in data set [5]; over 20000 nM in data set [6]; over 10000 nM in data set [7]; 136 nM in data set [8]. In addition, the IC50 in data set [10] came out at 219 nM. Moreover, in data set [1], the inhibition was found to be 99.2%. The Ratio IC50 in [9] turned out to be 19; in data set [11], 30. The percent relaxation entry in data set [12] is “Dose-dependent effect”. Further, the EC50 in [13] was found to be 55 nM.
Turning to `CCc1ccc(C2c3[nH]c4ccccc4c3CCN2c2ccc(-c3ccccn3)cn2)s1` (centres undefined), the IC50 in data set [14] was found to be 86 nM.
Regarding `Cc1ccc([C@@H]2c3[nH]c4ccccc4c3C[C@@H]3C(=O)N(C)CC(=O)N23)s1`, the IC50 in [3] is 8.68 nM; in data set [4] it was over 20000 nM; in data set [5] it was over 20000 nM; in data set [6], over 20000 nM; in data set [7], over 10000 nM; in data set [8], over 1000 nM. In data set [10], the IC50 came to 173 nM. The inhibition in [1] was 96%. Moreover, the Ratio IC50 was over 115 in data set [9] and 20 in data set [11]. Also, the percent relaxation result in data set [12] was “Dose-dependent effect”. For the same molecule, in [13], the EC50 worked out at 71 nM.
On to `CCNC(=O)c1cc2c([nH]c3ccccc32)c(-c2ccc(CC)s2)n1`, for which, in [3], the IC50 came out at 227 nM. Also, the inhibition in data set [1] worked out at 47.8%. Moreover, the Stability entry in data set [2] is reported as “Stable”.
`CCCCN1C(=O)[C@H]2Cc3c([nH]c4ccccc34)[C@@H](c3ccc(CC)s3)N2C1=O`: the IC50 in data set [3] is 36.4 nM; in data set [4], over 20000 nM; in data set [5] it was over 20000 nM; in [6], over 20000 nM; in [7] it was over 10000 nM; in [8], over 1000 nM. Also, in data set [10], the IC50 is 386 nM. Also, the inhibition in data set [1] stood at 76.2%. For the same molecule, the Ratio IC50 in [9] was over 27; in [11], 10.
For the molecule `CCN1C(=O)[C@@H]2Cc3c([nH]c4ccccc34)[C@@H](c3ccc(Br)s3)N2C1=O`, half-maximal inhibition in [14] (IC50) required 160 nM.
Turning to `CCc1ccc([C@@H]2c3[nH]c4ccccc4c3C[C@@H]3C(=O)N(CC)C(=O)N23)o1`, the IC50 in [3] is 8.44 nM; in data set [4], over 20000 nM; in [5] it was over 20000 nM; in [6], over 20000 nM; in data set [7] it was over 10000 nM; in data set [8], over 1000 nM. The IC50 in [10] was determined as 99 nM. The inhibition in data set [1] was found to be 85.8%. Also, the Ratio IC50 in data set [9] is over 118; in data set [11], 12. Besides, the percent relaxation entry in data set [12] is “Dose-dependent effect”. In addition, the EC50 in data set [13] was 225 nM.
As to `CCc1ccc([C@@H]2c3[nH]c4ccccc4c3C[C@H]3C(=O)N(CC)C(=O)N23)s1`, the IC50 was 5.24 nM in data set [3]; over 20000 nM in data set [4]; over 20000 nM in data set [5]; over 20000 nM in [6]; over 10000 nM in [7]; 56 nM in [8]. Further, in [10], the IC50 was over 1000 nM. Further, in data set [1], the inhibition came to 94.1%. Besides, the Ratio IC50 was 11 in data set [9] and over 190 in [11]. Besides, the Stability result in data set [2] is reported as “Stable”. Moreover, the percent relaxation result in [12] was “Dose-dependent effect”. The EC50 in data set [13] was found to be 58 nM.
With `CCNC(=O)N1[C@H](c2ccc(CC)o2)c2[nH]c3ccccc3c2C[C@@H]1C(=O)OC`, in [1], the inhibition was found to be 46.1%. The Stability result in data set [2] is recorded as “Stable”.
Regarding `CCN1C(=O)[C@@H]2Cc3c([nH]c4ccccc34)[C@@H](c3sccc3C)N2C1=O`, the IC50 in [3] is 21.4 nM; in data set [4] it was over 20000 nM; in data set [5], over 20000 nM; in [6], over 20000 nM; in data set [7] it was over 10000 nM; in data set [8], 13 nM. In addition, the IC50 in data set [10] was 155 nM. In addition, the inhibition in data set [1] came to 76.1%. Besides, the Ratio IC50 in [9] came out at 0.6; in data set [11], 7.
With `CCc1ccc([C@@H]2c3[nH]c4ccccc4c3C[C@@H]3C(=O)N(CC)C(=O)N23)s1`, the IC50 in data set [3] was 7.02 nM; in data set [4], over 20000 nM; in data set [5], over 20000 nM; in data set [6] it was over 20000 nM; in data set [7], over 10000 nM; in data set [8], over 1000 nM. For the same molecule, the IC50 in data set [10] stood at 169 nM. In addition, in data set [1], the inhibition amounted to 91.4%. In addition, the Ratio IC50 in data set [9] is over 142; in [11] it was 24. Further, the percent relaxation result in data set [12] was “Dose-dependent effect”. The EC50 in [13] worked out at 103 nM.
The molecule `CCCCCN1C(=O)[C@@H]2Cc3c([nH]c4ccccc34)[C@@H](c3ccc(Br)s3)N2C1=O` gave an IC50 in data set [14] of 170 nM.
In data set [14], `CC(C)(C)Oc1ccc(Cc2[nH]c(-c3ccco3)c3c(=O)c4ccccc4oc23)cc1` registered an IC50 of 240 nM.
For `COc1ccc(CN=c2[nH]c(N3CCC[C@H]3CO)ncc2C(=O)NCc2ncccn2)cc1Cl`, in data set [14], the Ki turned out to be 5 nM.
Take `COc1ccc(-c2cnc(N3CC(=O)c4c([nH]c5ccccc45)C3c3ccc4c(c3)OCO4)nc2)cc1OC` (racemic): the Ki in [14] was 8 nM.
For `c1ccc(CNc2ncnc3sc4c(c23)CCCCC4)cc1`, half-maximal inhibition in data set [14] (IC50) was put at 190 nM.
As to `CCc1ccc(C2c3[nH]c4ccccc4c3C(=O)CN2c2ncc(-c3ccc(OC)c(OC)c3)cn2)o1` (centres undefined), the figures for the IC50 in data set [3], in [8] and in data set [10] were 52.5 nM, 288 nM and 634 nM, respectively. Besides, in [1], the inhibition is 73.3%. Moreover, the Ratio IC50 in data set [9] amounted to 5; in data set [11], 12. Besides, the Stability result in data set [2] is “Stable”.
For `CCCCN1C(=O)[C@@H]2Cc3c([nH]c4ccccc34)[C@@H](c3ccc(CC)s3)N2C1=O`, the IC50 in data set [3] was 30.3 nM; in data set [4] it was over 20000 nM; in data set [5], over 20000 nM; in data set [6], over 20000 nM; in data set [7] it was over 10000 nM; in [8], 107 nM. For the same molecule, the IC50 in data set [10] is over 1000 nM. Moreover, the inhibition in data set [1] was 79.4%. For the same molecule, the Ratio IC50 in [9] was 4; in data set [11], over 33.
On to `CCN1C(=O)[C@@H]2Cc3c([nH]c4ccccc34)[C@@H](c3ccc(C)o3)N2C1=O`, for which the IC50 in data set [3] is 10.5 nM; in [4], over 20000 nM; in data set [5], over 20000 nM; in data set [6], over 20000 nM; in data set [7] it was over 10000 nM; in data set [8], 62 nM. Besides, the IC50 in data set [10] turned out to be 4 nM. Moreover, in data set [1], the inhibition turned out to be 85.4%. The Ratio IC50 amounted to 6 in [9] and 0.4 in [11]. For the same molecule, the percent relaxation entry in data set [12] was “Dose-dependent effect”. Further, in [13], the EC50 came out at 191 nM.
